Measured values from ChEMBL document CHEMBL4152290, “1H-Benzo[d]imidazoles and 3,4-dihydroquinazolin-4-ones: Design, synthesis and antitubercular activity” (Eur J Med Chem, 2018).
Values after ≈ are worked out from the molar mass of the structure shown.

Key:
[1] = Selectivity index, ratio of cytotoxic concentration for African green monkey Vero cells by MTT assay to MIC for Mycobacterium tuberculosis H37Rv ATCC 27294; format: toxicity; conditions: read-out: Selectivity Index
[2] = Selectivity index, ratio of cytotoxic concentration for human HepG2 cells by neutral red uptake assay to MIC for Mycobacterium tuberculosis H37Rv ATCC 27294; format: toxicity; conditions: read-out: Selectivity Index
[3] = Stability of the compound in PBS containing 10% DMSO at 25 degC measured after 9 hrs by HPLC analysis; format: physicochemical; conditions: buffer
[4] = Stability of the compound in PBS containing 10% DMSO at 37 degC measured after 9 hrs by HPLC analysis; format: physicochemical; conditions: for remaining at 9 h: PBS containing 10% DMSO, read-out: Stability
[5] = species on record: Danio rerio; assay: Cardiotoxicity in Zebrafish AB embryos assessed as heart beat rate at 20 uM measured at 2 days post fertilization by stereomicroscopic method (reference value: 128.7 to 146.3 bpm); format: organism-based; conditions: in vivo, 48 h
[6] = Stability of the compound in PBS containing 10% DMSO at 37 degC measured after 12 hrs by HPLC analysis; format: physicochemical; conditions: read-out: Stability
[7] = Selectivity index, ratio of cytotoxic concentration for human HaCaT cells by MTT assay to MIC for Mycobacterium tuberculosis H37Rv ATCC 27294; format: toxicity; conditions: read-out: Selectivity Index
[8] = Cytotoxicity against African green monkey Vero assessed as cell viability at 10 ug/ml after 72 hrs by neutral red uptake assay (reference value: 100%); format: cell-based; conditions: chlorocebus sabaeus, Vero cells; read-out: Activity
In short: (§1)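 Seeding was 2×10^3/well for HepG2 and HaCat and 1×10^3/well for Vero. After 24 h, cells received 10 µg/mL final (2% DMSO) for 72 h at 37 °C, 5% CO2. They were washed with PBS, given neutral red 25 µg/mL in serum-free medium for 3 h, washed, and extracted 30 min with acetic acid/EtOH/water 1:50:49. A540 was read. Viability is relative to 2% DMSO controls; mean ± SEM, three experiments in triplicate.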

[9] = Stability of the compound in PBS containing 10% DMSO at 25 degC measured immediately by HPLC analysis; format: physicochemical; conditions: read-out: Stability
[10] = Cytotoxicity against human HaCaT cells assessed as cell viability at 10 ug/ml after 72 hrs by MTT assay (reference value: 100%); format: cell-based; conditions: read-out: Activity
In short: (§2)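 Cells were grown in DMEM with 10% heat-inactivated FBS and penicillin-streptomycin, seeded at 2×10^3/well (HepG2, HaCat) or 1×10^3/well (Vero), then left 24 h. Compound was applied at 10 µg/mL final (2% DMSO) for 72 h at 37 °C, 5% CO2. MTT 1 mg/mL was added for 3 h, formazan dissolved in DMSO, and A595 read. Viability is expressed relative to 2% DMSO wells; mean ± SEM, triplicates, three independent experiments.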

[11] = species on record: Danio rerio; assay: Cardiotoxicity in Zebrafish AB embryos assessed as heart beat rate at 20 uM measured at 5 days post fertilization by stereomicroscopic method (reference value: 148.1 to 158.2 bpm); format: organism-based; conditions: in vivo, 120 h
[12] = Selectivity index, ratio of cytotoxic concentration for African green monkey Vero cells by neutral red uptake assay to MIC for Mycobacterium tuberculosis H37Rv ATCC 27294; format: toxicity; conditions: read-out: Selectivity Index
[13] = Stability of the compound in PBS containing 10% DMSO at 37 degC measured immediately by HPLC analysis; format: physicochemical; conditions: read-out: Stability
[14] = species on record: Danio rerio; assay: Toxicity in Zebrafish AB embryos assessed as morphological alteration by measuring effect on surface area of eyes at 3 to 20 uM measured at 2 to 5 days post fertilization by stereomicroscopic method; format: organism-based; conditions: in vivo
In short: (§3)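 AB embryos are treated from 2 hpf to 5 dpf at 3.0, 15.0 and 20.0 µM in fish water with 1% DMSO, at 28 °C. Controls are fish water and 1% DMSO. Larvae are photographed under a stereomicroscope (3×) at 2 and 5 dpf, n = 30. Body length (µm), ocular distance (µm) and eye surface area (µm²) are measured from the images.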

[15] = Stability of the compound in PBS containing 10% DMSO at 37 degC measured after 3 hrs by HPLC analysis; format: physicochemical; conditions: read-out: Stability
[16] = species on record: Danio rerio; assay: Induction of neurological impairment in Zebrafish AB embryos assessed as alteration in locomotor activity by measuring swimming activity at 3 to 20 uM measured at 5 days post fertilization; format: organism-based; conditions: in vivo, 120 h
In short: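 Larvae were exposed from 2 hpf in fish water with 1% DMSO. At 5 dpf each larva was placed singly in a well of water or treatment solution. After 1 min acclimation, it was video-tracked for 5 min at 15 positions/s, and distance travelled was scored.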

[17] = tested on: Mycobacterium tuberculosis; assay: Antitubercular activity against Mycobacterium tuberculosis H37Rv ATCC 27294 after 7 days by resazurin dye based assay; format: functional; conditions: H37Rv ATCC 27294, 168 h
In short: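 Resazurin microtiter MIC in 7H9 with 10% ADC. Two-fold dilutions from 1 mg/mL DMSO stocks span 25.0–0.05, 10.0–0.02 or 0.02–0.0004 µg/mL, with 2.5% DMSO final. Inoculum is bead-declumped culture grown in 7H9/10% OADC/0.05% Tween 80, diluted to OD600 0.006. Plates run 7 days at 37 °C, then 0.01% resazurin for 48 h. MIC is the lowest concentration preventing the blue-to-pink change. Three independent tests.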

[18] = species on record: Danio rerio; assay: Toxicity in Zebrafish AB embryos assessed as morphological alteration by measuring effect on ocular distance at 3 to 20 uM measured at 2 to 5 days post fertilization by stereomicroscopic method; format: organism-based; conditions: in vivo; in short: as §3
[19] = species on record: Danio rerio; assay: Cardiotoxicity in Zebrafish AB embryos assessed as heart beat rate at 15 uM measured at 5 days post fertilization by stereomicroscopic method (reference value: 148.1 to 158.2 bpm); format: organism-based; conditions: in vivo, 120 h
[20] = Cytotoxicity against African green monkey Vero assessed as cell viability at 10 ug/ml after 72 hrs by MTT assay (reference value: 100%); format: cell-based; conditions: chlorocebus sabaeus, Vero cells; read-out: Activity; in short: as §2
[21] = Stability of the compound in PBS containing 10% DMSO at 37 degC measured after 6 hrs by HPLC analysis; format: physicochemical; conditions: read-out: Stability
[22] = species on record: Danio rerio; assay: Cardiotoxicity in Zebrafish AB embryos assessed as heart beat rate at 3 uM measured at 2 days post fertilization by stereomicroscopic method (reference value: 128.7 to 146.3 bpm); format: organism-based; conditions: in vivo, 48 h
[23] = Cytotoxicity against human HepG2 cells assessed as cell viability at 10 ug/ml after 72 hrs by neutral red uptake assay (reference value: 100%); format: cell-based; conditions: read-out: Activity; in short: as §1
[24] = species on record: Danio rerio; assay: Cardiotoxicity in Zebrafish AB embryos assessed as heart beat rate at 3 uM measured at 5 days post fertilization by stereomicroscopic method (reference value: 148.1 to 158.2 bpm); format: organism-based; conditions: in vivo, 120 h
[25] = species on record: Danio rerio; assay: Cardiotoxicity in Zebrafish AB embryos assessed as heart beat rate at 15 uM measured at 2 days post fertilization by stereomicroscopic method (reference value: 128.7 to 146.3 bpm); format: organism-based; conditions: in vivo, 48 h
[26] = Selectivity index, ratio of cytotoxic concentration for human HepG2 cells by MTT assay to MIC for Mycobacterium tuberculosis H37Rv ATCC 27294; format: toxicity; conditions: read-out: Selectivity Index
[27] = species on record: Danio rerio; assay: Toxicity in Zebrafish AB embryos assessed as morphological alteration by measuring effect on body length of larvae at 3 to 20 uM measured at 2 to 5 days post fertilization by stereomicroscopic method; format: organism-based; conditions: in vivo; in short: as §3
[28] = Stability of the compound in PBS containing 10% DMSO at 25 degC measured after 6 hrs by HPLC analysis; format: physicochemical; conditions: buffer

O=C(CSc1nc2ccccc2c(=O)[nH]1)NC1CCCCC1
selectivity ratio [1]: ≤ 32 | selectivity ratio [2]: ≤ 32 | Stability [3]: 118% | Stability ([4]; buffer, 9 h): 123% | Activity [5]: 155.7 bpm | remaining at 12 h [6]: 120% | selectivity ratio [7]: ≤ 32 | viability at 72 h, 10 ug/ml [8]: 92% | remaining at 0 h [9]: 100% | viability at 72 h, 10 ug/ml [10]: 100% | Activity [11]: 158.4 bpm | selectivity ratio [12]: ≤ 32 | remaining at 0 h [13]: 100% | Activity [14]: Non-Toxic | remaining at 3 h [15]: 109% | Activity [16]: Non-Toxic | MIC [17]: 0.97 µM (≈ 0.308 µg/mL) | Activity [18]: Non-Toxic | Activity [19]: 163 bpm | viability at 72 h, 10 ug/ml [20]: 90% | remaining at 6 h [21]: 111% | Activity [22]: 149.5 bpm | viability at 72 h, 10 ug/ml [23]: 95% | Activity [24]: 162.8 bpm | Activity [25]: 155 bpm | selectivity ratio [26]: ≤ 32 | Activity [27]: Non-Toxic | Stability [28]: 100%

CC1CCCCC1NC(=O)CSc1nc2ccccc2c(=O)[nH]1 (centres undefined)
selectivity ratio [1]: ≤ 32 | selectivity ratio [2]: ≤ 32 | Stability [3]: 127% | remaining at 9 h [4]: 71% | Activity [5]: 153.9 bpm | remaining at 12 h [6]: 70% | selectivity ratio [7]: ≤ 32 | viability at 72 h, 10 ug/ml [8]: 95% | remaining at 0 h [9]: 100% | viability at 72 h, 10 ug/ml [10]: 100% | Activity [11]: 160.6 bpm | selectivity ratio [12]: ≤ 32 | remaining at 0 h [13]: 100% | Activity [14]: Non-Toxic | remaining at 3 h [15]: 92% | Activity [16]: Non-Toxic | MIC [17]: 0.94 µM (≈ 0.312 µg/mL) | Activity [18]: Non-Toxic | Activity [19]: 163.4 bpm | viability at 72 h, 10 ug/ml [20]: 102% | remaining at 6 h [21]: 75% | Activity [22]: 156.3 bpm | viability at 72 h, 10 ug/ml [23]: 101% | Activity [24]: 162.6 bpm | Activity [25]: 151.7 bpm | selectivity ratio [26]: ≤ 32 | Activity [27]: Non-Toxic | Stability [28]: 122%

O=C(CSc1nc2ccccc2c(=O)[nH]1)NC1CCCCCC1
selectivity ratio [1]: ≤ 32 | selectivity ratio [2]: ≤ 32 | Stability [3]: 91% | remaining at 9 h [4]: 68% | Activity [5]: 148.4 bpm | remaining at 12 h [6]: 81% | selectivity ratio [7]: ≤ 32 | viability at 72 h, 10 ug/ml [8]: 94% | remaining at 0 h [9]: 100% | viability at 72 h, 10 ug/ml [10]: 100% | Activity [11]: 153.8 bpm | selectivity ratio [12]: ≤ 32 | remaining at 0 h [13]: 100% | Activity [14]: Non-Toxic | remaining at 3 h [15]: 81% | Activity [16]: Non-Toxic | MIC [17]: 0.48 µM (≈ 0.159 µg/mL) | Activity [18]: Non-Toxic | Activity [19]: 160.4 bpm | viability at 72 h, 10 ug/ml [20]: 91% | remaining at 6 h [21]: 67% | Activity [22]: 139.6 bpm | viability at 72 h, 10 ug/ml [23]: 105% | Activity [24]: 160.1 bpm | Activity [25]: 136.5 bpm | selectivity ratio [26]: ≤ 32 | Activity [27]: Non-Toxic | Stability [28]: 90%
